The source of these data is ChEMBL document CHEMBL1133298, “N1-Arylsulfonyl-N2-(1-aryl)ethyl-3-phenylpropane-1,2-diamines as novel calcimimetics acting on the calcium sensing receptor” (Bioorg Med Chem Lett, 2000).

This experiment has as its target T1, Extracellular calcium-sensing receptor (Rattus norvegicus) (UniProt P48442).
T1 sequence (whole entry): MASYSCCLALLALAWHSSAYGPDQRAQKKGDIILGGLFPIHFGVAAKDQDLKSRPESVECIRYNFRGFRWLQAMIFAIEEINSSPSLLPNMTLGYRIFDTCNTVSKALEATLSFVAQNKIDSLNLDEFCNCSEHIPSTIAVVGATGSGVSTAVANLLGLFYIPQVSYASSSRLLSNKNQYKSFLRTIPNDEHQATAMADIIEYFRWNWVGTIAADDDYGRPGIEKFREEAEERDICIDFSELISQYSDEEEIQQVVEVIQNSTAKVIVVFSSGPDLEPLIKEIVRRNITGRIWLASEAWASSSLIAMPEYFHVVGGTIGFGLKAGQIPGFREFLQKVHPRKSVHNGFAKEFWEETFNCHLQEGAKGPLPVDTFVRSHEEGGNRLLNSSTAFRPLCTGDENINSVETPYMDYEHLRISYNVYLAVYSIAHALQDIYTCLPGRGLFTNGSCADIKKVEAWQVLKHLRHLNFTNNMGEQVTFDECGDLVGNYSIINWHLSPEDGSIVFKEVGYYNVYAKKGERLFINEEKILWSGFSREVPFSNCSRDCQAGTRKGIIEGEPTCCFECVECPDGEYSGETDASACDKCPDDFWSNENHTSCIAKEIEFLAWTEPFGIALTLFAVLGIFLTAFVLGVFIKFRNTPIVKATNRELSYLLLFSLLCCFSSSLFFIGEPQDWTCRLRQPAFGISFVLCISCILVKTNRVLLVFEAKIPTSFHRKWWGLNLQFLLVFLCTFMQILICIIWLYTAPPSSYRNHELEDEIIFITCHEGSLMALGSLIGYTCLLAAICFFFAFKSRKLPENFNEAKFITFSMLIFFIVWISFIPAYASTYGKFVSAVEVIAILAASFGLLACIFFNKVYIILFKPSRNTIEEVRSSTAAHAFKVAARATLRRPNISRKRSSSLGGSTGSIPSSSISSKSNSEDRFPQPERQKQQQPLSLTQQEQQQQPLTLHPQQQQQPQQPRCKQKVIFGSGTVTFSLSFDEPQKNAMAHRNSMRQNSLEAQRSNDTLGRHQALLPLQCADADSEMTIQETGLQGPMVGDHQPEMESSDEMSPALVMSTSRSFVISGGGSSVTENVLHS
Kind of experiment: Compound was evaluated for accumulation of [3H]- IP in CHO (CaSR) cells expressing rat cloned calcium sensing receptor. In kind it is functional, cell-based. In short, it runs like this: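 CHO cells stably transfected with calcium sensing receptor cloned from rat brain. Grown in basal Ham's F-12 (0.3 mM Ca2+, 0.6 mM Mg2+) and prelabeled overnight with 0.5 µCi/mL myo-[3H]inositol. Drugs were made up at 10 mM in ethanol (stock), diluted in basal medium and tested at 10 µM with 2 mM extracellular Ca2+ at 37 °C. [3H]IP accumulation (phospholipase C activity) is given as % of the maximal response to 10 mM Ca2+, mean ±S.E.M.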

With `COc1ccc(S(=O)(=O)NC(CNC(C)c2cccc3ccccc23)Cc2ccc3c(c2)OCO3)cc1` (centres undefined), the Accumulation is 47%.

As to `Cc1ccc(S(=O)(=O)NC(CNC(C)c2ccccc2)Cc2ccccc2)cc1` (centres undefined), the Accumulation amounted to 16%.

In the case of `CC(NCC(Cc1ccccc1)NS(=O)(=O)c1ccc(Cl)cc1)c1cccc2ccccc12` (centres undefined), the Accumulation is 38%.

Consider `Cc1ccc(S(=O)(=O)NC(CNC(C)c2cccc3ccccc23)Cc2ccccc2)cc1` (centres undefined), for which the Accumulation is 68%.

For `COc1ccc(S(=O)(=O)NC(CNC(C)c2cccc3ccccc23)Cc2ccccc2)cc1OC` (centres undefined), the Accumulation was 97%.

`COc1ccc(S(=O)(=O)NC(CNC(C)c2cccc3ccccc23)Cc2ccccc2OC)cc1` (centres undefined): the Accumulation was determined as 65%.

`COc1ccc(S(=O)(=O)NC(CNC(C)c2cccc(OC)c2)Cc2ccccc2)cc1` (centres undefined): the Accumulation worked out at 34%.

On to `COc1cccc(C(C)NCC(Cc2ccccc2)NS(=O)(=O)c2ccc(C)cc2)c1` (centres undefined), for which the Accumulation worked out at 36%.

Consider `COc1cccc([C@@H](C)NCCCc2ccccc2Cl)c1`, for which the Accumulation is 106%.

With `CC(NCC(Cc1ccccc1)NS(=O)(=O)c1cccc(Cl)c1)c1cccc2ccccc12` (centres undefined), the Accumulation was 83%.

Regarding `CC(NCC(Cc1ccccc1)NS(=O)(=O)c1ccc([N+](=O)[O-])cc1)c1ccccc1` (centres undefined), the Accumulation was determined as 8%.

For the compound `CC(NCC(Cc1ccccc1)NS(=O)(=O)c1ccccc1)c1cccc2ccccc12` (centres undefined), the Accumulation is 78%.

Regarding `CC(NCC(Cc1ccccc1)NS(=O)(=O)c1ccccc1Cl)c1cccc2ccccc12` (centres undefined), the Accumulation worked out at 79%.

As for `COc1ccc(S(=O)(=O)NC(CNC(C)c2cccc3ccccc23)Cc2ccccc2)cc1` (centres undefined), the Accumulation turned out to be 80%.

Regarding `CC(NCC(Cc1ccccc1)NS(=O)(=O)c1ccc(N)cc1)c1ccccc1` (centres undefined), the Accumulation turned out to be 2%.

With `COc1ccc(CC(CNC(C)c2cccc3ccccc23)NS(=O)(=O)c2ccc(OC)cc2)cc1` (centres undefined), the Accumulation is 45%.

For `CC(NCC(Cc1ccccc1)NS(=O)(=O)c1ccc(C(F)(F)F)cc1)c1cccc2ccccc12` (centres undefined), the Accumulation amounted to 27%.

For `COc1ccc(S(=O)(=O)NC(CNC(C)c2cccc3ccccc23)Cc2ccccc2Cl)cc1` (centres undefined), the Accumulation was 60%.

Turning to `CC(NCC(Cc1ccccc1)NS(=O)(=O)c1ccc([N+](=O)[O-])cc1)c1cccc2ccccc12` (centres undefined), the Accumulation stood at 28%.
